Screening data deposited in PubChem BioAssay by several laboratories.
Lmaj promast – inhibitors of Leishmania major promastigote growth; 9% of 200,000 active; AID 1063; Leishmania major promastigotes, resazurin fluorescence viability; inhibition, % at 10 µM; in the data active = inhibition above about 50%;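 also: promastigotes grown with compound for 44 hours at 28 °C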
ABCG2 block – inhibitors of human ABCG2 transporter, ABCB1 counter-screen | AID 1325 | 0.1% of 190,000 active | IgMXP3 cells, JC-1 efflux, flow cytometry | inhibition, % at 6.6 µM;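 active = inhibition above 80%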;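 also: 0% = DMSO and 100% = nicardipine control wells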
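material = IgMXP3 (ABCG2) plus far-red-tagged CCRF-Adr (ABCB1) cells | amount = 3 million cells/mL, equal mix of both lines | also added = JC-1 transporter substrate | dosing = one concentration, 6.6 µM final | schedule = 10 min at 25 °C | measured by = flow cytometric JC-1 green MFI at 530 nm | read-out basis = percent efflux inhibition, scaled nicardipine 100% to DMSO 0%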
ABCB1 inh – human ABCB1 inhibition, ABCG2 as counter-screen; P08183; CCRF-Adr cells, JC-1 efflux, flow cytometry; inhibition, % at 6.6 µM; 0.067% of 190,000 active; AID 1326; in the data active = inhibition above about 40%;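 also: 0% = vehicle and 100% = reference inhibitor; higher value means more JC-1 retained so stronger ABCB1 efflux block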
RAM network inh – inhibitors of the yeast RAM network. S. cerevisiae dse1pr::URA3 reporter, 5-FOA growth OD615, 2 d; analog-sensitive cbk1-as2 kinase mutant strain. inhibition, % at 50 µM. 1.8% of 190,000 active;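 active = inhibition above a set limit, 3 SD over mean compound inhibition, cut at about 8.4% in these data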;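 also: 0% = DMSO-only wells with no growth and 100% = 10 µM 1-NA-PP1 full growth; inhibition rescues growth on 5-FOA so higher OD means more RAM inhibition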
WT yeast gro inh – growth inhibition of WT yeast, mitochondrial fusion screen; mitochondrial fusion phenotypic screen, WT strain; inhibition, % at 10 µM; 2.1% of 190,000 active; in the data active = inhibition above about 58%; tested in S. cerevisiae
* = called active by the depositor. Shown are actives, neighbours in structure and some others; about 12% of the full set was active somewhere.

How did CC(C)C(NC(=O)c1ccc(F)cc1)C(=O)Nc1cccnc1 (stereo not drawn) do in these assays?
Lmaj promast: -5; ABCG2 block: 1; ABCB1 inh: 0; RAM network inh: -1; WT yeast gro inh: -10

How did O=C(COc1ncnc2ccccc12)Nc1ccc(Cl)c([N+](=O)[O-])c1 do in these assays?
Lmaj promast: 72*; ABCG2 block: 19; ABCB1 inh: 1; RAM network inh: 3; WT yeast gro inh: -7

How did CCN(CC)CC(=O)Nc1c(C)cc(C)cc1C do in these assays?
Lmaj promast: -3; WT yeast gro inh: 16

How did Cc1ccc(NS(=O)(=O)c2ccc3[nH]c(=O)[nH]c3c2)c(C)c1 do in these assays?
Lmaj promast: 1; ABCG2 block: 1; ABCB1 inh: 0; RAM network inh: 0; WT yeast gro inh: -12

What do the screens show for `CCn1c(C(=O)NCCCN2CCc3ccccc3C2)cc2sccc21`?
Lmaj promast: 91*; ABCG2 block: 2; ABCB1 inh: 1; RAM network inh: 0; WT yeast gro inh: 13

Results for COc1cc(OC)cc(C(=O)N[C@H](C(=O)NC23CC4CC(CC(C4)C2)C3)C(C)C)c1 ?
Lmaj promast: 64*; ABCG2 block: 6; ABCB1 inh: 2; RAM network inh: 6; WT yeast gro inh: 15

How did Cc1[nH]n(-c2ccc(Cl)cc2)c(=O)c1C(=O)c1ccccc1 do in these assays?
Lmaj promast: -9; ABCG2 block: 3; ABCB1 inh: 1; RAM network inh: 0; WT yeast gro inh: 10

Results for CCc1c(C)nc(SCC(N)=O)c(C#N)c1C ?
Lmaj promast: -7; ABCG2 block: 1; ABCB1 inh: 0; RAM network inh: 1

What do the screens show for `O=C(OCc1ccc(Cl)cc1)c1ccccc1C(=O)c1ccccc1`?
Lmaj promast: 10; ABCG2 block: 6; ABCB1 inh: 1; RAM network inh: -1; WT yeast gro inh: 39

What do the screens show for `CC(C)CC(=O)NC(=S)Nc1cccc(NC(=O)c2ccccc2)c1`?
Lmaj promast: 100*; ABCG2 block: 0; ABCB1 inh: 0; RAM network inh: 2; WT yeast gro inh: 34

What do the screens show for `COc1ccc2c(c1)CCc1c(C(=O)N3CC4(C)CC3CC(C)(C)C4)noc1-2` (stereo not drawn)?
Lmaj promast: 30; ABCG2 block: 12; ABCB1 inh: 1; RAM network inh: 8; WT yeast gro inh: 73*

What do the screens show for `O=C(CCN1C(=O)S/C(=C\c2ccccc2)C1=O)Nc1ccc(S(=O)(=O)Nc2nccs2)cc1`?
Lmaj promast: -7; ABCG2 block: -3; ABCB1 inh: -1; RAM network inh: 3; WT yeast gro inh: 8

Results for CCCCN1C(=O)Cc2c1nc(N)c1c(N)nc(N(CCC)CCC)c(C#N)c21 ?
Lmaj promast: 3; ABCG2 block: 43; ABCB1 inh: 1; RAM network inh: 4; WT yeast gro inh: 5

Results for O=C(NNC(=O)C1CCCN(S(=O)(=O)c2ccc3ccccc3c2)C1)C1CC1 (stereo not drawn) ?
Lmaj promast: -4; ABCG2 block: 3; ABCB1 inh: 1; RAM network inh: 3; WT yeast gro inh: 3

Results for CSc1ccccc1NC(=O)CN(C)CC(=O)Nc1ccccc1C(F)(F)F ?
Lmaj promast: 9; ABCG2 block: 4; ABCB1 inh: 1; RAM network inh: -1; WT yeast gro inh: -12

How did C=CCNCCOCCSc1ccc(Cl)cc1 do in these assays?
Lmaj promast: 99*; RAM network inh: 1; WT yeast gro inh: 13

Results for Cc1oc(-c2cccc(Cl)c2)nc1CN1CCCC(C(=O)NCCCN2CCOCC2)C1 (stereo not drawn) ?
Lmaj promast: 101*; ABCG2 block: 5; ABCB1 inh: 1; RAM network inh: 0; WT yeast gro inh: 36

How did Cc1cc2c(cc1C)NC(c1nc3ccccc3[nH]1)C1=C(CC(C)(C)CC1=O)N2 (stereo not drawn) do in these assays?
Lmaj promast: 91*; ABCG2 block: 3; ABCB1 inh: 1; RAM network inh: 0; WT yeast gro inh: 33

How did Cc1ccc(C(=O)CC(=O)COc2ccc(Cl)cc2)cc1 do in these assays?
Lmaj promast: 66*; ABCG2 block: 0; ABCB1 inh: 0; RAM network inh: 4; WT yeast gro inh: 1

Results for O=C(Nc1ccccc1N1CCOCC1)c1cccc(NS(=O)(=O)c2ccc(F)c(F)c2)c1 ?
Lmaj promast: 70*; ABCG2 block: 12; ABCB1 inh: 1; RAM network inh: 6; WT yeast gro inh: 14
